According to ChEMBL document CHEMBL2203161 (Bioorg Med Chem, 2012):
Values belong to the molecule of their own block, whether it stands above or below them. Activity calls are given as the source filed them. The rule behind the calls is not given here.

What was measured:
[1] = target: T1, Probable linoleate 9S-lipoxygenase 5 (Solanum tuberosum) (UniProt Q43191); assay: Inhibition of potato 5-lipoxygenase assessed as residual activity preincubated for 10 mins measured by real-time spectrophotometric analysis
T1 sequence (whole entry): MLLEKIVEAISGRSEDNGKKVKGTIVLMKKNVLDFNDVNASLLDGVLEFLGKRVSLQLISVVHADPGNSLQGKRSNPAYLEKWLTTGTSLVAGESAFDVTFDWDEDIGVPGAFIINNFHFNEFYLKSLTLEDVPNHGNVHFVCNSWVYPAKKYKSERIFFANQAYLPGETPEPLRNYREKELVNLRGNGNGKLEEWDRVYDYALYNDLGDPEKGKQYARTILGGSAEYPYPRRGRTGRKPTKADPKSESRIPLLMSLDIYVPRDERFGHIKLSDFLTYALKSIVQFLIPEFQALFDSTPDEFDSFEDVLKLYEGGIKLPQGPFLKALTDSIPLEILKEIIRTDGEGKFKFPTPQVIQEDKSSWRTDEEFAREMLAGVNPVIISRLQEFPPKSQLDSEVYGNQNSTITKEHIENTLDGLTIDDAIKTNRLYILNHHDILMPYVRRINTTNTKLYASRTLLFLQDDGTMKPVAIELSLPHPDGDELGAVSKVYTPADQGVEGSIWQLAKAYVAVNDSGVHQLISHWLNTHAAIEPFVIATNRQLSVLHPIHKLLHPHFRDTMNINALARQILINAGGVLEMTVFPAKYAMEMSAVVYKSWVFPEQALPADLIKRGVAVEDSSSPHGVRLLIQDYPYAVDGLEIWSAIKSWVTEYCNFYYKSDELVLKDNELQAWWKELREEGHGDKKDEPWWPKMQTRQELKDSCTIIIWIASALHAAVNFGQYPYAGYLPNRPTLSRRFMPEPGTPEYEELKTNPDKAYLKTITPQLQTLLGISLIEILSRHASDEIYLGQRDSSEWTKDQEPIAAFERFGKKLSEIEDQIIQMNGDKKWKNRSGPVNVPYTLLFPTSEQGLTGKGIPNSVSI
How it was run: (§1)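 Single-concentration screen against soybean LOX-1 and potato 5-LOX. Enzyme preincubated 10 min with 50 µM compound. Formation of conjugated diene 13-HPOD from linoleic acid followed spectrophotometrically in real time. Residual activity given as percent of blank without inhibitor. Average of three independent experiments with standard deviations.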

[2] = target: T2, Seed linoleate 13S-lipoxygenase-1 (Glycine max) (UniProt P08170); assay: Inhibition of soybean lipoxygenase-1 assessed as formation of 13-HPOD from linoleic acid preincubated for 10 mins measured by real-time spectrophotometric analysis
T2 sequence (whole entry): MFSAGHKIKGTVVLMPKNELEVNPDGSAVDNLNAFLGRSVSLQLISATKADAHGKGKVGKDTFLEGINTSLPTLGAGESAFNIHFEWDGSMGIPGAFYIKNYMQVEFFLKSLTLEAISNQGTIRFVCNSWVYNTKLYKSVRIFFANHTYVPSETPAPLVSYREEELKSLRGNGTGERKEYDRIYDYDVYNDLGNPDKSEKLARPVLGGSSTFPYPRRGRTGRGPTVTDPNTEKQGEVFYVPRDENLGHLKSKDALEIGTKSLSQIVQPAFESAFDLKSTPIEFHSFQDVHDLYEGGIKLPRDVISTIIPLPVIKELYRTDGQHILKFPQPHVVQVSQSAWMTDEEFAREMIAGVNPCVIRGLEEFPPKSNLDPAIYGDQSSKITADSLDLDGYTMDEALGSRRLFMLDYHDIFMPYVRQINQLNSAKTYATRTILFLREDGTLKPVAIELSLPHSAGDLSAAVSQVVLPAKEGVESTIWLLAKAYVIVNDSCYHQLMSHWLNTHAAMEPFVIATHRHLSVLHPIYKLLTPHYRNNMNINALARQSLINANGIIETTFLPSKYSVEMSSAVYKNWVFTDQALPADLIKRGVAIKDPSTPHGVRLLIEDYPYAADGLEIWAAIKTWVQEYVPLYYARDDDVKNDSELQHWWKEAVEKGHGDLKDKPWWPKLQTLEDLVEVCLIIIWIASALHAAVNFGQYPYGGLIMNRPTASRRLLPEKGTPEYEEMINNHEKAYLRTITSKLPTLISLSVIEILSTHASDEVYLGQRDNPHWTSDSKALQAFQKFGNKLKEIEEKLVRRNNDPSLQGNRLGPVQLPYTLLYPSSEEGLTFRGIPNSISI

[3] = Critical micelles concentration of the compound in 0.2 M borate buffer at pH 9; format: physicochemical
How it was run: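 Surface tension plotted against log concentration in 0.2 M borate buffer pH 9.0 at 19 °C (SLO-1 assay conditions). CMC read from the plot.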

[4] = target: T3, Seed linoleate 13S-lipoxygenase-1 (Glycine max, UniProt P08170); assay: Inhibition of soybean lipoxygenase-1 assessed as inhibition constant for enzyme-substrate-inhibitor complex by Lineweaver-Burk plot
T3 sequence (P08170 whole entry): T2 sequence (whole entry)
How it was run: (§2)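 SLO-1 conversion of linoleic acid monitored spectrophotometrically in 0.2 M borate buffer pH 9.0 with no inhibitor or after preincubation with 6 or 11 µM inhibitor. Vmax and Km (apparent) taken from Lineweaver–Burk intercepts. Ki (free enzyme) and K'i (substrate-bound enzyme) calculated with a mixed-inhibition model. n=3, ±S.D.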

[5] = target: T3, Seed linoleate 13S-lipoxygenase-1; assay: Inhibition of soybean lipoxygenase-1 assessed as inhibition constant for enzyme-inhibitor complex by Lineweaver-Burk plot; how it was run: as §2
[6] = target: T3, Seed linoleate 13S-lipoxygenase-1; assay: Inhibition of soybean lipoxygenase-1 assessed as formation of 13-HPOD from linoleic acid preincubated for 10 mins measured by real-time spectrophotometric analysis
[7] = target: T1, Probable linoleate 9S-lipoxygenase 5 (Solanum tuberosum); assay: Activation of potato 5-lipoxygenase assessed as residual activity at 50 uM preincubated for 10 mins measured by real-time spectrophotometric analysis relative to untreated control; how it was run: as §1
[8] = target: T1, Probable linoleate 9S-lipoxygenase 5 (Solanum tuberosum); conditions: 6 uM
[9] = target: T1, Probable linoleate 9S-lipoxygenase 5 (Solanum tuberosum); conditions: 50 uM
[10] = target: T1, Probable linoleate 9S-lipoxygenase 5 (Solanum tuberosum); assay: Activation of potato 5-lipoxygenase assessed as binding constant for substrate bound enzyme preincubated for 10 mins measured by real-time spectrophotometric analysis by Lineweaver-Burk plot
How it was run: (§3)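 Potato 5-LOX kinetics: enzyme preincubated without activator or with activator at 12.5, 25 and 50 µM. Conjugated diene formation from linoleic acid followed spectrophotometrically in real time, in 0.1 M phosphate buffer pH 6.3. Lineweaver–Burk plots drawn. K_A, α and β derived from re-plots of 1/Δslope and 1/Δintercept using the non-essential activation equation. n=3, ±S.D.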

[11] = Critical micelles concentration of the compound in 0.1 M phosphate buffer at pH 6.3; format: physicochemical
How it was run: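 Surface tension measured against log concentration in 0.1 M phosphate buffer pH 6.3 at 25 °C (potato 5-LOX assay conditions). CMC read from the plot.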

[12] = target: T1, Probable linoleate 9S-lipoxygenase 5 (Solanum tuberosum); assay: Activation of potato 5-lipoxygenase assessed as increase in residual activity preincubated for 10 mins measured by real-time spectrophotometric analysis
How it was run: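 Potato 5-LOX in 0.1 M phosphate buffer pH 6.3, preincubated with a range of activator concentrations or without compound (control). Formation of […] from linoleic acid monitored spectrophotometrically in real time. Activity expressed against control. Mean of three independent experiments ±S.D.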

[13] = target: T1, Probable linoleate 9S-lipoxygenase 5 (Solanum tuberosum); assay: Activation of potato 5-lipoxygenase assessed as increase in enzyme catalytic rate preincubated for 10 mins measured by real-time spectrophotometric analysis relative to untreated control
How it was run: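 Non-essential activation analysis of potato 5-LOX in 0.1 M phosphate buffer pH 6.3. Linoleic acid conversion read spectrophotometrically after preincubation with 0, 12.5, 25 or 50 µM activator. β, the change in catalytic constant, is taken from the re-plot of 1/Δintercept from Lineweaver–Burk plots. Three independent experiments.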

[14] = target: T1, Probable linoleate 9S-lipoxygenase 5 (Solanum tuberosum); assay: Activation of potato 5-lipoxygenase assessed as increase in residual activity preincubated for 10 mins measured by real-time spectrophotometric analysis by Lineweaver-Burk plot; how it was run: as §3

SMILES: CCCCCCCCCCCCCCCc1cccc(O)c1C(=O)OC
inhibition [2]: inactive

SMILES: CCCCCCCc1ccc(CCc2cccc(O)c2C(=O)O)cc1
Activity [7]: Active
fold change (FC) [7]: 3

SMILES: CCCCCCCCCCCCCCOc1cccc(O)c1C(=O)O
Ka [10]: 24 µM
IC50 [6]: 55.4 µM
CMC [11]: 208 µM
Activity [7]: Active
fold change (FC) [7]: 3
Activity [12]: Dose-dependent effect
fold change (FC) [13]: 1.4
Ka [14]: 1.8 mM

The next lines start with the values.

inhibition [1]: inactive
inhibition [2]: Active
SMILES: O=C(O)c1c(O)cccc1CCc1ccc2nc(-c3ccccc3)oc2c1

CMC [3]: 436 µM
Ki [4]: 15.7 µM
Ki [5]: 9.8 µM
inhibition [1]: inactive
IC50 [6]: 11.1 µM
SMILES: CCCCCCCc1ccc(CCc2cc(O)cc(O)c2C(=O)O)cc1

CMC [3]: 390 µM
inhibition [8]: 30%
inhibition [9]: 50%
SMILES: CCCCCCCCCCCCCCCc1cccc(O)c1C(=O)O [ANACARDIC ACID]

inhibition [1]: inactive
inhibition [2]: Active
SMILES: CCCCCCCCCCCCCCCc1cc(O)cc(O)c1C(=O)O

inhibition [1]: inactive
IC50 [6]: 58.5 µM
SMILES: O=C(O)c1c(O)cc(O)cc1CCc1ccc(Cc2nc3ccccc3o2)cc1
